Measurements from ChEMBL document CHEMBL1140930 (J Med Chem, 2009).

Columns and labels:
[1] = system: K562; test: Antiproliferative activity against human K562 cells after 48 hrs; format: functional, cell-based; conditions: K562, 48 h
Method in brief: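 K562 cells (RPMI 1640, 10% FBS, 37 °C, 5% CO2) plated at 2 × 10⁵ cells/mL. Compounds dissolved in DMSO/methanol 1:1, vehicle 0.5%. Cells counted in a Neubauer chamber after 48 h and expressed as % of untreated control. Triplicate wells, three experiments. IC50 from nonlinear regression.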

[2] = target: Tubulin (Sus scrofa, UniProt P02554+P02550); test: Inhibition of pig brain tubulin polymerization after 30 mins by turbidimetric assay
Method in brief: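 Microtubule protein from porcine brain (80–90% tubulin, 10–20% MAPs), purified by two disassembly/reassembly cycles. Assay buffer: 20 mM PIPES pH 6.8, 80 mM NaCl, 0.5 mM MgCl2, 1 mM EGTA, 1 mM DTT. Protein at 1.2 mg/mL with 0.6 mM GTP final, 1% DMSO final, 37 °C.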

[3] = Antiproliferative activity against human KB/HeLa cells by XTT assay; format: functional, cell-based
Method in brief: (§1)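 XTT metabolic read-out. Cells seeded at 1 × 10³–8 × 10⁴ cells/well for logarithmic growth and exposed to graded concentrations for 48 h. At least two replicates. IC50 from nonlinear regression of dose-response curves. LT12/MDR: rat LT12 with ectopic human MDR-1. L1210/VCR: MDR-1 expressing, MRP-1 negative.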

[4] = system: SK-OV-3; test: Antiproliferative activity against human SKOV3 cells by XTT assay; format: functional, cell-based
Method in brief: (§2)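 XTT metabolic-activity read-out of proliferation. Cells were seeded at 1 × 10³-8 × 10⁴ cells/well for logarithmic growth and exposed to a range of compound concentrations for 48 h. IC50 came from nonlinear regression of dose-response curves, with at least two replicates. The P388/Adr subline was doxorubicin-selected with elevated MDR-1.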

[5] = system: SF-268; test: Antiproliferative activity against human SF268 cells by XTT assay; format: functional, cell-based; method in brief: as §1
[6] = system: NCI-H460; test: Antiproliferative activity against human NCI-H460 cells by XTT assay; format: functional, cell-based; method in brief: as §1
[7] = system: RKO; test: Antiproliferative activity against human RKO cells by XTT assay; format: functional, cell-based
Method in brief: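 RKO colon cells with ecdysone-inducible p27Kip1. Day 1: plated with or without 3 µM ponasterone A for 24 h, giving G1 arrest when induced (2 × 10⁴ cells/well induced; 6 × 10³ not induced). Day 2: compound added (DMSO control) for 48 h at 37 °C, then standard XTT. At least duplicate. IC50 by nonlinear regression.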

[8] = system: RKO; test: Antiproliferative activity against human RKO cells containing ecdysone-inducible expression vector of p27kipl by XTT assay; format: functional, cell-based
Method in brief: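 RKO cells carried an ecdysone-inducible p27Kip1 vector and were tested with and without induction. On day 1 they were plated with or without 3 µM ponasterone A, which gives G1 arrest, at 2 × 10⁴ cells/well induced or 6 × 10³ not induced, then held 24 h at 37 °C. Compound was then added for 48 h at 37 °C, followed by a standard XTT assay. IC50 came from nonlinear regression, n ≥ 2.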

[9] = Cell cycle arrest in human KB/HeLa cells assessed as G2/M phase accumulation after 24 hrs by FACS analysis; format: functional, cell-based
Method in brief: (§3)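 Subconfluent KB/HeLa cells exposed to a range of compound concentrations for 24 h at 37 °C, then detached and fixed in 70% ethanol. DNA stained with propidium iodide after RNase digestion and measured by flow cytometry. Cell-cycle phase fractions taken from cell cycle analysis software. At least two replicates.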

[10] = Cell cycle arrest in human KB/HeLa cells assessed as S phase accumulation at 0.3 nM after 24 hrs by FACS analysis; format: functional, cell-based; method in brief: as §3
[11] = Cell cycle arrest in human KB/HeLa cells assessed as G2/M phase accumulation at 0.3 nM after 24 hrs by FACS analysis; format: functional, cell-based; method in brief: as §3
[12] = Cell cycle arrest in human KB/HeLa cells assessed as G1 phase accumulation at 0.3 nM after 24 hrs by FACS analysis; format: functional, cell-based; method in brief: as §3
[13] = Cell cycle arrest in human KB/HeLa cells assessed as S phase accumulation at 1 nM after 24 hrs by FACS analysis; format: functional, cell-based; method in brief: as §3
[14] = Cell cycle arrest in human KB/HeLa cells assessed as G2/M phase accumulation at 1 nM after 24 hrs by FACS analysis; format: functional, cell-based; method in brief: as §3
[15] = Cell cycle arrest in human KB/HeLa cells assessed as G1 phase accumulation at 1 nM after 24 hrs by FACS analysis; format: functional, cell-based; method in brief: as §3
[16] = Cell cycle arrest in human KB/HeLa cells assessed as S phase accumulation at 3.16 nM after 24 hrs by FACS analysis; format: functional, cell-based; method in brief: as §3
[17] = Cell cycle arrest in human KB/HeLa cells assessed as G1 phase accumulation at 3.16 nM after 24 hrs by FACS analysis; format: functional, cell-based; method in brief: as §3
[18] = Cell cycle arrest in human KB/HeLa cells assessed as S phase accumulation at 10 nM after 24 hrs by FACS analysis; format: functional, cell-based; method in brief: as §3
[19] = Cell cycle arrest in human KB/HeLa cells assessed as G2/M phase accumulation at 10 nM after 24 hrs by FACS analysis; format: functional, cell-based; method in brief: as §3
[20] = Cell cycle arrest in human KB/HeLa cells assessed as G1 phase accumulation at 10 nM after 24 hrs by FACS analysis; format: functional, cell-based; method in brief: as §3
[21] = Cell cycle arrest in human KB/HeLa cells assessed as S phase accumulation at 31.6 nM after 24 hrs by FACS analysis; format: functional, cell-based; method in brief: as §3
[22] = Cell cycle arrest in human KB/HeLa cells assessed as G2/M phase accumulation at 31.6 nM after 24 hrs by FACS analysis; format: functional, cell-based; method in brief: as §3
[23] = Cell cycle arrest in human KB/HeLa cells assessed as G1 phase accumulation at 31.6 nM after 24 hrs by FACS analysis; format: functional, cell-based; method in brief: as §3
[24] = Cell cycle arrest in human KB/HeLa cells assessed as S phase accumulation at 100 nM after 24 hrs by FACS analysis; format: functional, cell-based; method in brief: as §3
[25] = Cell cycle arrest in human KB/HeLa cells assessed as G2/M phase accumulation at 100 nM after 24 hrs by FACS analysis; format: functional, cell-based; method in brief: as §3
[26] = Cell cycle arrest in human KB/HeLa cells assessed as G1 phase accumulation at 100 nM after 24 hrs by FACS analysis; format: functional, cell-based; method in brief: as §3
[27] = Cell cycle arrest in human KB/HeLa cells assessed as S phase accumulation at 316 nM after 24 hrs by FACS analysis; format: functional, cell-based; method in brief: as §3
[28] = Cell cycle arrest in human KB/HeLa cells assessed as G2/M phase accumulation at 316 nM after 24 hrs by FACS analysis; format: functional, cell-based; method in brief: as §3
[29] = Cell cycle arrest in human KB/HeLa cells assessed as G1 phase accumulation at 316 nM after 24 hrs by FACS analysis; format: functional, cell-based; method in brief: as §3
[30] = Antiproliferative activity against rat LT12 cells after 48 hrs by XTT assay; format: functional, cell-based; conditions: LT12, 48 h; method in brief: as §2
[31] = Antiproliferative activity against rat LT12 cells ectopic expression of human MDR1 after 48 hrs by XTT assay; format: functional, cell-based; conditions: LT12, 48 h; method in brief: as §1
[32] = system: L1210; test: Antiproliferative activity against vincristine-resistance MRP1 negative mouse L1210 cells expressing human MDR1 after 48 hrs by XTT assay; format: functional, cell-based; conditions: L1210, 48 h; method in brief: as §1
[33] = system: P388; test: Antiproliferative activity against mouse P388 cells after 48 hrs by XTT assay; format: functional, cell-based; conditions: P388, 48 h; method in brief: as §2
[34] = system: P388; test: Antiproliferative activity against doxorubicin-resistant mouse P388 cells expressing MDR1 protein after 48 hrs by XTT assay; format: functional, cell-based; conditions: P388, 48 h; method in brief: as §2
[35] = Cell cycle arrest in human KB/HeLa cells assessed as G2/M phase accumulation at 3.16 nM after 24 hrs by FACS analysis; format: functional, cell-based; method in brief: as §3

COc1ccc(C(=O)C(O)C2c3ccccc3C(=O)c3ccccc32)cc1 (configuration not stated)
IC50 [1]: 18000 nM | IC50 [2]: > 10000 nM

COC(=O)C=C1c2ccccc2C(=O)c2ccccc21
IC50 [1]: 6000 nM

Cc1ccc(C(=O)C=C2c3ccccc3C(=O)c3ccccc32)cc1
IC50 [1]: 640 nM | IC50 [2]: 1100 nM

COc1cccc(OC)c1OC(=O)C=C1c2ccccc2C(=O)c2ccccc21
IC50 [1]: 1640 nM | IC50 [2]: 10000 nM

O=C(C=C1c2ccccc2C(=O)c2ccccc21)c1ccc(O)c(O)c1
IC50 [3]: 270 nM | IC50 [4]: 160 nM | IC50 [5]: 220 nM | IC50 [6]: 430 nM | IC50 [7]: 240 nM | IC50 [8]: > 9000 nM | IC50 [1]: 160 nM | IC50 [2]: 2600 nM

COc1ccc(C(=O)C=C2c3ccccc3C(O)c3ccccc32)cc1 (configuration not stated)
IC50 [1]: 210 nM | IC50 [2]: 1200 nM

COc1cc(C(=O)C(O)C2c3ccccc3C(=O)c3ccccc32)cc(OC)c1OC (configuration not stated)
IC50 [1]: 21000 nM | IC50 [2]: > 10000 nM

O=C(C=C1c2ccccc2C(=O)c2ccccc21)c1ccccc1
IC50 [1]: 3600 nM | IC50 [2]: 5000 nM

COc1cc2c(c(OC)c1OC)-c1ccc(OC)c(=O)cc1[C@@H](NC(C)=O)CC2 [COLCHICINE]
IC50 [3]: 10 nM | IC50 [4]: 10 nM | IC50 [5]: 10 nM | IC50 [6]: 10 nM | IC50 [7]: 10 nM | IC50 [8]: > 3000 nM | EC50 [9]: 14 nM | Activity [10]: 26.6% | Activity [11]: 10.1% | Activity [12]: 63.3% | Activity [13]: 25.4% | Activity [14]: 10% | Activity [15]: 64.7% | Activity [16]: 25.1% | Activity [17]: 64.3% | Activity [18]: 35.7% | Activity [19]: 32.1% | Activity [20]: 32.2% | Activity [21]: 11.9% | Activity [22]: 87.6% | Activity [23]: 0.5% | Activity [24]: 5.1% | Activity [25]: 94.7% | Activity [26]: 0.3% | Activity [27]: 5.2% | Activity [28]: 94.5% | Activity [29]: 0.3%

COC(=O)Nc1nc2cc(C(=O)c3cccs3)ccc2[nH]1 [NOCODAZOLE]
IC50 [3]: 140 nM | IC50 [8]: > 10000 nM | IC50 [30]: 6 nM | IC50 [31]: 400 nM | IC50 [32]: > 5000 nM | IC50 [33]: 40 nM | IC50 [34]: > 5000 nM | EC50 [9]: 91 nM | Activity [13]: 23.6% | Activity [14]: 11.1% | Activity [15]: 65.2% | Activity [16]: 24.8% | Activity [35]: 10.6% | Activity [17]: 64.6% | Activity [18]: 25.7% | Activity [19]: 10% | Activity [20]: 64.2% | Activity [21]: 25.7% | Activity [22]: 9.9% | Activity [23]: 64.4% | Activity [24]: 26.1% | Activity [25]: 51.4% | Activity [26]: 22.3% | Activity [27]: 6% | Activity [28]: 93.2% | Activity [29]: 0.9%

CC(=O)O[C@H]1C(=O)[C@@]2(C)[C@H]([C@H](OC(=O)c3ccccc3)[C@]3(O)C[C@H](OC(=O)[C@H](O)[C@@H](NC(=O)c4ccccc4)c4ccccc4)C(C)=C1C3(C)C)[C@]1(OC(C)=O)CO[C@@H]1C[C@@H]2O [PACLITAXEL]
IC50 [3]: 30 nM | IC50 [4]: 50 nM | IC50 [5]: 50 nM | IC50 [6]: 70 nM | IC50 [7]: 20 nM | IC50 [8]: > 10000 nM | IC50 [30]: 300 nM | IC50 [31]: 50 nM | IC50 [32]: 70 nM | IC50 [33]: 70 nM | IC50 [34]: 50 nM | EC50 [9]: 49 nM | Activity [13]: 26.7% | Activity [14]: 10.1% | Activity [15]: 63.2% | Activity [16]: 27% | Activity [35]: 9.4% | Activity [17]: 63.6% | Activity [18]: 26.6% | Activity [19]: 8.5% | Activity [20]: 64.8% | Activity [21]: 49.9% | Activity [22]: 19% | Activity [23]: 31.1% | Activity [24]: 11% | Activity [25]: 87.9% | Activity [26]: 1.2% | Activity [27]: 8.9% | Activity [28]: 90.8% | Activity [29]: 0.3%

CC[C@]1(O)C[C@@H]2CN(CCc3c([nH]c4ccccc34)[C@@](C(=O)OC)(c3cc4c(cc3OC)N(C)[C@H]3[C@@](O)(C(N)=O)[C@H](O)[C@]5(CC)C=CCN6CC[C@]43[C@@H]65)C2)C1 [VINDESINE]
IC50 [30]: 200 nM | IC50 [31]: 260 nM | IC50 [32]: > 5000 nM
